Results reported in PubChem BioAssay AID1746 (Sanford-Burnham Center for Chemical Genomics, 2009).

System: Primary human hepatocytes, TRAIL cytotoxicity, ATPlite, 24 h
Test: hepatocyte cytotoxicity of TRAIL potentiators – cell-based, primary human hepatocytes, ATPlite luminescence, 24 h, cytotoxicity control for TRAIL sensitizer project, confirmation (AID 1746)
Conditions: for cytotoxicity with TRAIL: at 5 µM (top of the series); for cytotoxicity: stronger effect = higher value
How it was run: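 Material – primary human hepatocytes · Probe or stimulus – TRAIL, 1000 ng/mL final · Doses – compound 1.25–5 µM final · Incubation – 4 h compound pretreatment, then 24 h TRAIL exposure, 37 °C · Detection – ATPlite luminescence · Measure – percent cytotoxicity, sodium azide background signal subtracted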

[1] = compound alone without TRAIL, at 5 µM
[2] = measured here: TRAIL alone reference, dose or concentration not given here

Compound	cytotoxicity with TRAIL [%]	cytotoxicity [1] [%]	cytotoxicity [2] [%]
CSc1nc(-c2ccc(C)cc2)nc(C(Cl)Cl)n1	67	9	0
CSc1nc(-c2ccccc2)nc(C(Cl)Cl)n1	68	22	0
CCSc1nc(-c2ccccc2)nc(C(Cl)Cl)n1	73	47	0
